# SKKanGAS inh: inhibitors of SKKanGAS S. pyogenes growth in kanamycin (SK-promoter or general growth effect) | BacTiter-Glo, 6 h | inhibition, % at 7.5 µM | 1.3% of 300,000 active;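 active = mean replicate score, as percent of positive control median, at least 50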;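 also: strain carries kanamycin resistance gene driven by streptokinase promoter and grows in 40 µg/ml kanamycin; loss of luminescence reflects streptokinase promoter inhibition or plain growth inhibition; 0% = median of DMSO wells and 100% = positive control at its reference dose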
# PfHsp90 set2: inhibits growth of yeast expressing Plasmodium falciparum Hsp90; S. cerevisiae expressing PfHsp90, BacTiter-Glo ATP, 48 h; yeast lacking PDR1 and PDR3 efflux regulators; inhibition, % at 9.4 µM; 0.32% of 310,000 active; AID 504621;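 active = every replicate shows inhibition above about 80%, whatever the replicate mean, limit read from the data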;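 also: 0% = DMSO neutral controls and 100% = 20 µM radicicol positive controls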
# PglD DTNB: PglD (C. jejuni) enzyme inhibition. purified PglD enzyme, DTNB colorimetric CoA detection. 0.098% of 360,000 active. inhibition, % at 12.5 µM; in the data active = inhibition above about 16%, passing the limit was not always enough
# CSC inhib: cancer stem cell inhibition. inhibition, % at 7.5 µM. 1.1% of 300,000 active. AID 2717. cancer stem cell-like cells viability, luminescence; in the data active = inhibition above about 75%; tested in HMLE shEcad cells
# Rtt109 HAT inh: blocks Candida albicans Rtt109/Vps75 acetyltransferase activity | inhibition, % at 34.9 µM | 0.16% of 330,000 active | purified Rtt109/Vps75, ThioGlo CoA-SH fluorescence, 4 h;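 active = inhibition of at least 50% in every replicate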
# Target sequence (Q5AAJ8 whole entry, looked up): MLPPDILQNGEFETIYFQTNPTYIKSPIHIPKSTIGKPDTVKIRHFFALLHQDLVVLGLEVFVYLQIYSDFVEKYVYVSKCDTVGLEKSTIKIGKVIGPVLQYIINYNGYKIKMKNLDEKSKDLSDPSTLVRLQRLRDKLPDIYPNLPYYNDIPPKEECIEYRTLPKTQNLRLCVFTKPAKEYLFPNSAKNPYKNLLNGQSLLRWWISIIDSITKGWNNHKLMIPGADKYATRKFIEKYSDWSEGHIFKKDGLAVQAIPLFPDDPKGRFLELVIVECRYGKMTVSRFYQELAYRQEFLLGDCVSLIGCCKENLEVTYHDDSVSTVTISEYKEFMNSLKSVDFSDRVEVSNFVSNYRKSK
# FN deposition inh: fibronectin deposition inhibition | inhibition, % at 12.6 µM | 0.086% of 350,000 active | AH1F fibroblasts, Alexa488-fibronectin deposition fluorescence, overnight | AID 743247;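 active = mean inhibition across replicates of 30% or more, regardless of how many single replicates reach that level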;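 also: positive control wells lacked labelled fibronectin entirely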
#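 Material – AH1F fibroblast monolayer, labelled fibronectin deposition · Reagent – labelled fibronectin 24 nM · Timing – 1 h adhesion, overnight exposure · Measured by – fluorescence at 485 nm excitation, 525 nm emission · Read-out – inhibition of fibronectin deposition signal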
# * = called active by the depositor; ? = inconclusive; . = no result given; ! = not confirmed by another sample. Hits are enriched below; roughly 1.7% of the tested compounds scored in any of these assays.
SMILES,SKKanGAS inh,PfHsp90 set2,PglD DTNB,CSC inhib,Rtt109 HAT inh,FN deposition inh
CCCCC(=O)NC(c1ccccc1Cl)c1ccc2cccnc2c1O (centres undefined),69*,58,2,99*,2,-20
CCSc1nnc([C@H](Cc2ccccc2)NC(=O)OC(C)(C)C)o1,0,-8,-2,-13,-7,19
C[C@H](O)C#Cc1ccc2c(c1)O[C@H](CN(C)C(=O)C1CCC1)[C@@H](C)CN([C@H](C)CO)S2(=O)=O,.,.,3,.,.,.
CCOc1ccc(-c2cc(C(=O)OC)nc3c2c(=O)n(C)c(=O)n3C)cc1,93*,16,.,6,-6,0
S=C(Nc1cc(Cl)cc(Cl)c1)NC1CCN(Cc2ccccc2)CC1,16,19,-2,75*,-10,0
O=C(N[C@H]1CC[C@H](CC(=O)N2CCc3ccccc3C2)O[C@@H]1CO)C1CCOCC1,.,.,-2,.,.,6
COc1ccc(O)c(-c2cc(-c3ccccc3Cl)[nH]n2)c1,59*,-17,-5,.,3,8
Cc1ccc(C(=O)NCCOc2ccc(Cl)cc2)cc1,-3,3,.,-5,.,-3
CC1Cc2ccccc2N1C(=O)COC(=O)c1ccc(N(C)C)cc1 (centres undefined),.,2,2,12,-11,5
COc1ccc(S(=O)(=O)Nc2ccc3c(c2)CC(=O)N([C@@H](C)CO)C[C@H](C)[C@@H](CN(C)Cc2ccc(C(F)(F)F)cc2)O3)cc1,.,.,-2,.,.,-13
O=C(O)/C=C/c1cn(Cc2ccccc2)nc1-c1ccccc1,-4,-10,.,10,7,.
CCN1C(=O)/C(=C\c2ccc(-c3cccc(C(=O)OC)c3)o2)SC1=Nc1ccc(C(=O)O)cc1,46,.,.,-8,.,-6
Oc1[nH]c2ccccc2c1N=NC(=S)N1CCOCC1,77*,0,-11,35,1,.
CCOP(=O)(OCC)c1nc(-c2cccc3ccccc23)oc1NCc1ccc(OC)cc1,57*,7,.,11,-55,7
O=C(CSc1ccc2ccccc2n1)N/N=C/c1ccccc1O,95*,0,-3,30,16,9
Cc1nc(NC(=O)CSc2nnc(-c3ccc4c(c3)OCO4)o2)c(Cl)cc1Cl,2,-24,3,6,2,-4
O=C(O)c1cccc(NS(=O)(=O)c2ccc3c(c2)C(=O)c2ccccc2C3=O)c1,.,0,.,4,32,-9
O=[N+]([O-])c1cc(C(F)(F)F)cc([N+](=O)[O-])c1NCCNC(=S)Nc1ccc(Cl)c(Cl)c1,102*,4,0,107*,-1,-5
C[C@H]1CN([C@@H](C)CO)C(=O)c2cccc(NC(=O)C3CC3)c2O[C@@H]1CN(C)Cc1ccc(Cl)c(Cl)c1,.,.,2,.,.,.
Cc1ccc(CNC(=S)Nc2ccc(NS(=O)(=O)c3ccc(C)cc3)cc2)cc1,56*,-1,-4,11,4,4
CC(C)N1CCC2(CC1)N=C(c1ccc3c(c1)OCO3)CC(c1cc(Cl)ccc1O)N2 (centres undefined),-13,120*,.,7,?,.
COc1ccc(-c2cnc3c(c2)C(=O)N([C@@H](C)CO)C[C@@H](C)[C@@H](CN(C)C)O3)cc1,.,.,4,.,.,-1
C[C@@H]1CN([C@H](C)CO)C(=O)c2cc(NC(=O)Cn3cnnn3)ccc2O[C@@H]1CN(C)Cc1ccc(Cl)c(Cl)c1,.,.,2,.,.,.
S=C1NC[C@H](Cc2ccccc2)N1CCCCC1CCCCC1,16,5,2,136*,-2,0
Oc1ccc(/C=N/Nc2ccc(C(F)(F)F)cn2)c(O)c1,8,4,.,102*,-3,-1
SMILES,SKKanGAS inh,PfHsp90 set2,PglD DTNB,CSC inhib,Rtt109 HAT inh,FN deposition inh
O=C(CCN1C(=O)S/C(=C\c2ccccc2)C1=O)NCCCn1ccnc1,-2,5,-3,47,-7,-33
Cc1ccc(S[C@@H](CCN2CC[C@H](C)CCC2=O)c2ccccc2)cc1,12,-18,2,40,5,.
C[C@@H]1CN([C@@H](C)CO)C(=O)Cc2cc(NC(=O)c3ccncc3)ccc2O[C@@H]1CN(C)C(=O)Nc1ccc(C(F)(F)F)cc1,.,.,-3,.,.,.
Cc1ccc(N=C2SC(C(=O)Nc3ccc(OC(F)(F)F)cc3)C(N)=C2C(=O)Nc2c(C)cc(C)cc2C)cc1 (centres undefined),.,-12,.,106*,3,-8
C[C@H](CO)N1C[C@H](C)[C@H](CN(C)C(=O)Nc2ccccc2)Oc2c(NS(=O)(=O)c3ccc(Cl)cc3)cccc2C1=O,.,.,0,.,.,.
Cc1ccccc1NC(=S)NCCSc1ccc(Cl)cc1,29,-6,5,20,6,-1
CCc1cccc2c(C(=O)COC(=O)c3ccc([N+](=O)[O-])s3)c[nH]c12,100*,?,.,-4,.,8
O=C(Nc1nnc(-c2ccco2)o1)c1ccc(Cl)s1,51*,17,-4,2,1,.
Cc1ccc(S(=O)(=O)N(C(=O)c2ccncc2)c2ccc(OC(=O)c3ccncc3)cc2)cc1,7,95*,.,11,2,0
Cn1c(O)c(/C=N/NC(=O)c2cc3ccccc3cc2O)c2ccccc21,104*,-16,2,.,-7,3
O=C(Nc1nnc(-c2ccc3c(c2)OCCO3)o1)c1ccc(Cc2ccccc2)cc1,102*,-54,4,.,-6,-6
Cc1[nH]n(-c2ccccc2)c(=O)c1C(=O)c1ccccc1,-5,11,-1,-1,0,-3
COc1cc(/C=C(\C#N)C(N)=O)ccc1OS(=O)(=O)c1ccc(C)cc1,-2,13,3,-10,-23,7
CCOc1cc(/C=C2\CN(C)C/C(=C\c3ccc(O)c(OCC)c3)C2=O)ccc1O,20,7,-8,105*,5,7
CS(=O)(=O)c1ccc2nc(NC(=O)c3ccc(NS(=O)(=O)c4ccc(F)c(F)c4)cc3)sc2c1,85*,-29,-3,13,-1,-2
COc1cccc(/C=N/NC(=O)COc2cccc3cccnc23)c1O,27,-13,-1,17,11,6
COc1cccc(CNc2cccc3cccnc23)c1O,-2,-13,-1,12,-12,.
Nc1cccc(Oc2ccc([N+](=O)[O-])cc2)c1,-11,0,.,-12,-11,0
CN(C)c1ccc2c(c1)[C@H]1C[C@@H](CC(=O)NCc3ccc(Cl)cc3)O[C@@H](CO)[C@H]1O2,.,.,-1,.,.,3
Cc1ccccc1/C=C/C(=O)c1ccc([N+](=O)[O-])o1,62*,.,.,41,.,42*
C[C@@H]1CN([C@@H](C)CO)C(=O)Cc2cc(NS(=O)(=O)c3cn(C)cn3)ccc2O[C@@H]1CN(C)C(=O)Nc1ccc2c(c1)OCO2,.,.,5,.,.,.
C=C(C(=O)c1ccccc1)C(C)C(=C)C(=O)c1ccccc1,4,-19,.,82*,-3,0

# From PubChem
